{"source": "paper PMC2836884", "about": "(Journal of Acquired Immune Deficiency Syndromes (1999), 2009)", "key": {"[1]": {"conditions": "in vivo, po; cited from earlier work"}, "[2]": {"conditions": "adults, cited from earlier work"}, "[3]": {"conditions": "children n = 22 (3 mo to 13 yrs), cited from earlier work"}, "[4]": {"conditions": "adults receiving 600 mg (approximately 8 mg/kg); Weller et al; cited from earlier work"}, "cytochrome P450 system": {"tested_on": "cytochrome P450 system", "conditions": "cited from earlier work"}, "[5]": {"conditions": "children receiving 8 mg/kg, primarily prepubescent; Jullien et al; cited from earlier work"}, "[6]": {"format": "in vivo, human", "outline": "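HIV-1–infected patients aged 9–18 y, Tanner-stratified; one oral-solution dose of 8 mg/kg (max 600 mg) with water, fasted from 1 h before to 2 h after. Heparinised plasma sampled at 0–8 h (10 points) and assayed by reversed-phase HPLC-UV. Per-subject 1-compartment zero-order-absorption fit by weighted least squares gave kel and CL/F; Tmax by inspection; AUC 0–8 h.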"}, "HIV": {"tested_on": "HIV", "conditions": "8 mg/kg twice daily with AZT or 3TC; previously untreated children; cited from earlier work"}, "[7]": {"conditions": "adults n = 12 (24–48 yrs), cited from earlier work"}, "[8]": {"conditions": "in vivo, cited from earlier work"}}, "note": "Read-outs that look alike come from different tables or passages of the source."}
{"compound": "Nc1nc(NC2CC2)c2ncn([C@H]3C=C[C@@H](CO)C3)c2n1", "note": "[ABC, Abacavir]", "values": [{"measurement": "amount eliminated unchanged in the urine", "setting": "[1]", "result": "< 5", "unit": "%"}, {"measurement": "AUC", "setting": "[2]; recommended dose 300 mg twice daily", "result": "5000 to 6000", "unit": "ng·h/mL"}, {"measurement": "AUC", "setting": "[2]; single-dose studies, 600 mg", "result": "11000 to 16000", "unit": "ng·h/mL"}, {"measurement": "AUC", "setting": "[3]; single dose 4 mg/kg", "result": 2800, "unit": "ng·h/mL"}, {"measurement": "CL/F", "setting": "[3]; single dose 4 mg/kg", "result": 27.4, "unit": "mL/min per kg"}, {"measurement": "Cmax", "setting": "[3]; single dose 4 mg/kg", "result": 1700, "unit": "ng/mL"}, {"measurement": "t½", "setting": "[3]; single dose 4 mg/kg", "result": 0.9, "unit": "h"}, {"measurement": "AUC", "setting": "[3]; single dose 8 mg/kg", "result": 8100, "unit": "ng·h/mL"}, {"measurement": "CL/F", "setting": "[3]; single dose 8 mg/kg", "result": 18.9, "unit": "mL/min per kg"}, {"measurement": "Cmax", "setting": "[3]; single dose 8 mg/kg", "result": 3900, "unit": "ng/mL"}, {"measurement": "t½", "setting": "[3]; single dose 8 mg/kg", "result": 1.1, "unit": "h"}, {"measurement": "mean CL/F", "setting": "[4]", "result": 11.5, "unit": "mL/min per kg"}, {"measurement": "substrate or inhibitor of the cytochrome P450 system", "setting": "cytochrome P450 system", "result": "not a substrate or inhibitor of the cytochrome P450 system"}, {"measurement": "mean CL/F", "setting": "[5]", "result": 15.8, "unit": "mL/min per kg"}, {"measurement": "Intersubject variation of CL/F referenced to body weight", "setting": "[6]; all subjects", "result": "more than 8 fold"}, {"measurement": "share of the total AUC in the period after 8 hours", "setting": "[6]; all subjects, estimated", "result": "< 3", "unit": "%"}, {"measurement": "Tmax", "setting": "[6]; both, human, plasma, po, 8 mg/kg", "result": 1, "unit": "h"}, {"measurement": "reduction in viral load versus AZT/3TC combination", "setting": "HIV", "result": "larger reduction in viral load"}, {"measurement": "AUC", "setting": "[7]; single dose 4 mg/kg", "result": 6000, "unit": "ng·h/mL"}, {"measurement": "CL/F", "setting": "[7]; single dose 4 mg/kg", "result": 13.4, "unit": "mL/min per kg"}, {"measurement": "Cmax", "setting": "[7]; single dose 4 mg/kg", "result": 2900, "unit": "ng/mL"}, {"measurement": "t½", "setting": "[7]; single dose 4 mg/kg", "result": 1.2, "unit": "h"}, {"measurement": "CL/F", "setting": "[7]; single dose 8 mg/kg (600 mg)", "result": 10.2, "unit": "mL/min per kg"}, {"measurement": "AUC", "setting": "[7]; single dose 8 mg/kg", "result": 15700, "unit": "ng·h/mL"}, {"measurement": "Cmax", "setting": "[7]; single dose 8 mg/kg", "result": 4700, "unit": "ng/mL"}, {"measurement": "t½", "setting": "[7]; single dose 8 mg/kg", "result": 1.7, "unit": "h"}, {"measurement": "oral clearance, adjusted for body size, higher for children than adults", "setting": "[8]; po", "result": "approximately 2 times"}, {"measurement": "systemic exposure (AUC) in children lower than adult values", "setting": "[8]", "result": "approximately 50%"}]}
